The list is not random: actives were taken first. Their share in the collection is about 5.3%.
CSC inhib = cancer stem cell viability inhibitors, primary screen, luminescence; 300,000 tested, 1.1% active; inhibition, % at 7.5 µM; cancer stem cell-like cells viability; in the data active means inhibition above about 75%; inconclusive means no clear call, values can overlap the other calls; tested in HMLE shEcad cells
Mdm2 MdmX PPI = inhibitors of human Mdm2-MdmX association, primary screen, cell-based, luminescence, split luciferase, SaOS-2, uHTS. Protein Mdm4 (Homo sapiens) + E3 ubiquitin-protein ligase Mdm2 (Homo sapiens), …. SaOS-2 split-luciferase Mdm2/MdmX complementation. inhibition, % at 8 µM. 330,000 tested, 3% active;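 active means inhibition of at least 50% at 8 µM in the primary screen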
Target sequence (O15151 whole entry, looked up): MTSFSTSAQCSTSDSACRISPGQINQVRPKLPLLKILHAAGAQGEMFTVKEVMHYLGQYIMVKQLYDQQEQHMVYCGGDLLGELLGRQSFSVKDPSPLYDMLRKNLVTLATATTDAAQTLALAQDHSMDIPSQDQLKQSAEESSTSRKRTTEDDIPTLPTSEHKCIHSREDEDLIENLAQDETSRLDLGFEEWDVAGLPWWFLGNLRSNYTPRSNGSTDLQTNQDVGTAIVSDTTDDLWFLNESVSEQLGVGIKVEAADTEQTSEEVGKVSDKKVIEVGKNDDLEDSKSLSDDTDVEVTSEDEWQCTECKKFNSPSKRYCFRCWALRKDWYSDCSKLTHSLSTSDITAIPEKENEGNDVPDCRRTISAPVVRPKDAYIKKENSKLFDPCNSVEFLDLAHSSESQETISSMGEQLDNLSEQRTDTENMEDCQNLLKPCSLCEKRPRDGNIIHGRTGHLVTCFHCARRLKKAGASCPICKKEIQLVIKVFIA
Target sequence (Q00987 whole entry, looked up): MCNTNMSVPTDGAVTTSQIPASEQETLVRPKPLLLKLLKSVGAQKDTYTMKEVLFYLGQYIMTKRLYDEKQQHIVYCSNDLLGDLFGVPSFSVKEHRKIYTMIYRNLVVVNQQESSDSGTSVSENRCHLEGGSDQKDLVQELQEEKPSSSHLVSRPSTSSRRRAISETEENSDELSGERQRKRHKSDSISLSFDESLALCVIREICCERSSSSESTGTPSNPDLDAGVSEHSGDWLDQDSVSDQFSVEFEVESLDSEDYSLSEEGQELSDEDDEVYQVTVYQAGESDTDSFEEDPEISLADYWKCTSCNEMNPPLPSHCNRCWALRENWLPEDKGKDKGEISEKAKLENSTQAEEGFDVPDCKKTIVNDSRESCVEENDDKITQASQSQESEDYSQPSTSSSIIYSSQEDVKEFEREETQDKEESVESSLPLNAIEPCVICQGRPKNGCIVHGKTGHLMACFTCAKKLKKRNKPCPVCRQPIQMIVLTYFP
Calb FLC = C. albicans growth inhibition with fluconazole, primary screen, CaCi-2 strain, Alamar Blue fluorescence. C. albicans CaCi-2 (fluconazole-resistant clinical isolate) + fluconazole, 48 h. growth inhibition, % (concentration not given with the values). 300,000 tested, 0.57% active. AID 1979, 2009;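 active means growth inhibition above about 58% in most replicates, limit read from the data, passing the limit was not always enough; inconclusive means exactly half the replicates above a set limit; inactive means most replicates below a set limit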;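 further: all wells also contain fluconazole at 8 µg/ml as a sub-toxic cotreatment; 0% = median of DMSO wells and 100% = median of geldanamycin control wells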
T cruzi inh = inhibitors of intracellular T. cruzi growth, primary screen, luminescence, NIH3T3 host cells | T. cruzi beta-gal in NIH3T3, 90 h | inhibition, % (concentration not given with the values) | 300,000 tested, 1.4% active;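 active means mean inhibition across valid replicates above about 55%, limit read from the data; inconclusive means mean below that limit but half or more replicates reach it; inactive means mean below it, under half of replicates reach it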;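 further: signal also drops with host cell toxicity which is not excluded here; 0% = plate median of DMSO wells and 100% = zero luminescence signal; higher percent means less beta-gal luminescence so fewer parasites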
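System – NIH/3T3 host cells with β-galactosidase reporter T. cruzi · Doses – single 50 nL compound addition per well in DMSO · Reagent – 5000 T. cruzi trypomastigotes/well · Medium – Low-serum DMEM with 2% FBS · Timing – ≥90 h infection period, 3 h prior cell attachment · Evaluation – parasite load inhibition, % · Technique – GalScreen luminescence, 60 min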
NLRP3 yeast inh = NALP3 inflammasome inhibitors in reconstituted yeast, primary screen, luminescence, uHTS. Yeast reconstituted NLRP3/ASC/caspase-1, beta-gal luminescence, 24 h. inhibition, % at 10 µM. 330,000 tested, 0.39% active;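 active means inhibition of 50% or more; inactive means inhibition below 50%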;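 further: plate controls were induced DMSO wells for no effect and uninduced yeast grown without galactose for full effect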
Beta apoptosis = inhibitors of cytokine-induced beta cell apoptosis, primary screen, luminescence; INS-1E cytokine-induced death, ATP luminescence, 48 h; percent of positive-control rescue, neutral wells zero; 300,000 tested, 0.8% active; protection from apoptosis, % (no concentration beside the values);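 active means Every replicate reaches about 75%, or at least half do and their mean reaches it too, limit read from the data; inconclusive means At least half of replicates reach the limit but their mean does not; inactive means Under half of replicates reach the limit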;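 further: 0% = cytokine-treated negative control wells and 100% = positive control rescue; higher means more ATP so stronger rescue from cytokine killing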
Mdm2 MdmX conf = Mdm2-MdmX complex disruptors, retested hits, confirmation, luminescence, single concentration; shares compounds with Mdm2 MdmX PPI; Mdm2-MdmX binding, luminescent assay; inhibition, % at 8 µM; 10,000 tested, 55% active; AID 489028, 2010; in the data active means inhibition above about 40%
Full FLuc ctr = full-length luciferase signal inhibition, confirmation, counter-screen for Mdm2/MdmX interaction inhibitor project, cell-based, single concentration, SaOS-2; shares compounds with Mdm2 MdmX PPI; SaOS-2 full-length luciferase counterscreen, luminescence; inhibition, % at 8 µM; 6,200 tested, 77% active; AID 504607, 2011;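 active means mean inhibition at 8 µM reaching about 37%, which flags the compound as non-specific, limit read from the data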;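 further: p53-null SaOS-2 cells with luciferase driven by a doxycycline-inducible promoter; compound on cells about two nights before reading with doxycycline added after day one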
* hit, by the source's call; ? = inconclusive; . = no result shown; ! = a repeat was not active.

SMILES	CSC inhib	Mdm2 MdmX PPI	Calb FLC	T cruzi inh	NLRP3 yeast inh	Beta apoptosis	Mdm2 MdmX conf	Full FLuc ctr
CC(C)(C)OC(=O)[C@H](Cc1ccccc1)NC(=O)c1[nH]cnc1C(=O)Nc1ccc(Cl)cc1	120*	51*	4	31	5	10	27	.
O=C(CCC(=O)N1CCCCC1)Nc1nnc(C2CCCCC2)s1	-14	28	-1	-5	9	.	.	.
COc1ccccc1C(=O)NCC(=O)N1CCN(S(=O)(=O)c2ccccc2C(F)(F)F)CC1	.	18	.	.	8	-2	.	.
COc1ccc(S(=O)(=O)/N=C2\C=C(Nc3ccc(O)cc3)C(=O)c3ccccc32)cc1	.	100*	-9	67*	30	111*	94*	7
COc1ccc(CCNC(=O)c2cc3c(=O)n4ccccc4nc3n(CCCN3CCOCC3)c2=N)cc1	-1	54*	-5	29	-1	15	13	.
COC(=O)CCC/C=C1/SCC(NC(=O)c2ccccc2)/C1=N/O (centres undefined)	-9	-37	-3	6	-8	-2	.	.
COc1ccc([N+](=O)[O-])cc1NS(=O)(=O)c1ccc(C)cc1	8	-4	19	9	19	0	.	.
O=C(Nc1cccc(Cl)c1)c1ccc(=O)[nH]n1	.	10	4	-2	9	.	.	.
CCOc1cc(CNCCO)cc(Br)c1OCc1ccccc1Cl	-18	68*	13	32	14	38	34	.
O=C(Nc1cccc2c1CCCC2)c1ccc(Cl)c([N+](=O)[O-])c1	-2	56*	-6	-8	47	-5	27	.
CCOC(=O)COc1ccc(/C=C/[N+](=O)[O-])c(OCC(=O)OCC)c1	6	100*	-11	11	11	10	70*	24
O=C(Cc1cscn1)c1ccc(O)cc1O	-4	3	.	.	15	-1	.	.
CCOC(=O)N1CCC(NC(=O)c2ccc3c(c2)N=C(C)c2c(C)ccc(C)c2S3)CC1	54	68*	12	20	26	21	64*	89*
Cc1ccc(-c2cc3cccc[n+]3cc2-c2ccc(C)cc2)cc1	4	52*	-2	60*	2	110*	43*	48*
CN1CCC(OC(=O)c2cc3cc(Cl)cc(Cl)c3oc2=O)CC1	45	9	1	-7	30	-50	.	.
COc1ccccc1CNCC(O)(c1ccc(F)cc1)c1ccc(F)cc1	4	16	-7	31	14	14	.	.
O=C(Nc1cccnc1)Nc1ccccc1Cl	-4	2	34	-21	1	1	.	.
CCCCCc1cc(=O)oc2c(C(CCN3CCCCC3)c3cc(OC)c(OC)c(OC)c3)c(OC)cc(OC)c12 (centres undefined)	79*	98*	42	33	21	30	46*	27
CCN(Cc1ccccc1)S(=O)(=O)c1ccc(C(=O)N(CCCN(C)C)c2nc3cc4c(cc3s2)OCO4)cc1	-19	73*	-1	37	25	-5	16	.
COc1ccc(Br)cc1[C@H]1[C@@H]2C=CCC[C@@]2(C)C(=O)N1Cc1ccccc1	39	5	-4	-15	-5	5	.	.
CCOC(=O)c1c(C)[nH]c(C(=O)COC(=O)COc2ccccc2C=O)c1C	2	-24	2	-3	-5	-4	.	.
Cc1c(O)cccc1C(=O)N[C@@H](CSc1ccccc1)[C@H](O)CN1C[C@H]2CCCC[C@H]2C[C@H]1C(=O)NC(C)(C)C	78*!	56*	18	67*!	11	14	18	.
Cc1ccc(NC(=O)C2=CC(c3cccs3)=NS(=O)(=O)N2C)cc1	.	53*	-4	6	8	-1	12	.
CCCC(=O)NC(c1ccccc1)c1c(O)ccc2ccccc12 (centres undefined)	4	3	20	34	30	-7	.	.
Cc1ccc(C(=O)N2C(CC(=O)Nc3ccc(Cl)cc3)C(=O)NC3CCCCC32)cc1 (centres undefined)	63	54*	-4	3	1	20	55*	25
SMILES	CSC inhib	Mdm2 MdmX PPI	Calb FLC	T cruzi inh	NLRP3 yeast inh	Beta apoptosis	Mdm2 MdmX conf	Full FLuc ctr
COCCCn1c(N)c(-c2nc3ccccc3n2C)c2nc3ccccc3nc21	0	21	-35	20	17	10	.	.
Fc1ccc(-c2csc(-c3ccncc3)n2)cc1	5	-29	10	32	-33	-7	.	.
CC1(C)CC(NC(=O)c2sc3cc(Cl)ccc3c2Cl)CC(C)(C)N1	49	87*	18	29	12	15	62*	46*
O=C(C[C@H]1C[C@H](C(=O)N2CCCCC2)[C@@]2(CCc3ccccc3)c3[nH]c4ccc(Cl)cc4c3CCN2C1=O)NCCCn1ccnc1	.	49	.	.	.	.	.	.
CCn1ncc([N+](=O)[O-])c1C(=O)Nc1c(C)cccc1C	-22	1	3	3	0	-2	.	.
CC(C)Cc1nc2oc3c(Cl)ncnc3c2c2c1CCC2	86*	100*	9	-4	20	-3	70*	51*
Cc1cc(-c2ccc(C)c(S(=O)(=O)NCc3cccc(Br)c3)c2)on1	18	23	14	32	13	-1	.	.
CN1/C(=C/C(=S)NC(=O)C2CCC2)C(C)(C)c2ccccc21	8	18	-5	6	14	59	.	.
C[C@H]1[C@H](C)CC[C@]2(C(=O)O)CC[C@]3(C)C(=CC[C@@H]4[C@@]5(C)CC[C@H](O)C(C)(C)[C@@H]5CC[C@]43C)[C@H]12	66	78*	.	3	-1	22	15	.
CCOc1ccccc1N1CCN(C(=O)c2cc(-c3cccnc3)nc3c(Cl)cccc23)CC1	1	88*	0	28	9	-7	83*	52*

High-throughput results deposited in PubChem by several laboratories.
